Source: paper PMC2780000 (Biochemistry, 2009)
Where a chain is given by its changes, count along the chain named.

Columns and labels:
Assay in all cases: aerobic spectrophotometric titration of flavin absorbance
Type in all cases: binding
[1] = molecular target: T1, Class 2 dihydroorotate dehydrogenase (DHOD) from E. coli (Escherichia coli, UniProt P0A7E1, T178A)
T1 sequence (P0A7E1 1-336 T178A): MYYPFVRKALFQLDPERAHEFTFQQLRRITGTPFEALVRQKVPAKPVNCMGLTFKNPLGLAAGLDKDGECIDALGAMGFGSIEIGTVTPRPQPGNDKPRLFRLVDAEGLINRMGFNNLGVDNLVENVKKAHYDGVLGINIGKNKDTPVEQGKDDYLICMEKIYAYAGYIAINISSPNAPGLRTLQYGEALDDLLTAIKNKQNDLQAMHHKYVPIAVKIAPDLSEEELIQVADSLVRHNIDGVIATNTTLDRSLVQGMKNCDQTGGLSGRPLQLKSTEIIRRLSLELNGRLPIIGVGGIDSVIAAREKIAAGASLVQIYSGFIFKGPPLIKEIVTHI
Outline: (§1)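 Enzymes (wild-type and mutants) expressed from the pAG-1 plasmid in E. coli SØ6645, purified, stored at −80 °C in 50% glycerol, and desalted into buffer before use. The oxidized enzyme in 0.1 M Tris-HCl, pH 8.5, 25 °C, was titrated aerobically with orotate in the same buffer. The flavin absorbance change (456→475 nm red-shift) vs orotate was fit to a binding equation using total enzyme and total ligand to give Kd.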

[2] = molecular target: T2, Class 2 dihydroorotate dehydrogenase (DHOD) from E. coli (Escherichia coli, UniProt P0A7E1, T178V)
T2 sequence (P0A7E1 1-336 T178V): T1 sequence (P0A7E1 1-336 T178A) with A178V
Outline: as §1

[3] = molecular target: T3, Class 2 dihydroorotate dehydrogenase (DHOD) from E. coli (Escherichia coli, UniProt P0A7E1, F115A)
T3 sequence (P0A7E1 1-336 F115A): T1 sequence (P0A7E1 1-336 T178A) with F115A, A178T
Outline: as §1

[4] = molecular target: T4, Class 2 dihydroorotate dehydrogenase (DHOD) from E. coli (Escherichia coli, UniProt P0A7E1, F115W)
T4 sequence (P0A7E1 1-336 F115W): T1 sequence (P0A7E1 1-336 T178A) with F115W, A178T
Outline: as §1

[5] = molecular target: T5, Class 2 dihydroorotate dehydrogenase (DHOD) from E. coli (Escherichia coli, UniProt P0A7E1, T178S)
T5 sequence (P0A7E1 1-336 T178S): T1 sequence (P0A7E1 1-336 T178A) with A178S
Outline: as §1

[6] = molecular target: T6, Class 2 dihydroorotate dehydrogenase (DHOD) from E. coli (Escherichia coli, UniProt P0A7E1, S175A)
T6 sequence (P0A7E1 1-336 S175A): T1 sequence (P0A7E1 1-336 T178A) with S175A, A178T
Outline: as §1

[7] = molecular target: T7, Class 2 dihydroorotate dehydrogenase (DHOD) from E. coli (Escherichia coli, UniProt P0A7E1, F115L)
T7 sequence (P0A7E1 1-336 F115L): T1 sequence (P0A7E1 1-336 T178A) with F115L, A178T
Outline: as §1

[8] = molecular target: T8, Class 2 dihydroorotate dehydrogenase (DHOD) from E. coli (Escherichia coli, UniProt P0A7E1, F115L/T178V)
T8 sequence (P0A7E1 1-336 F115L/T178V): T1 sequence (P0A7E1 1-336 T178A) with F115L, A178V
Outline: as §1

O=C(O)c1cc(=O)[nH]c(=O)[nH]1 [orotate]
Kd [1]: 6.1 ± 0.8 µM | Kd [2]: 0.56 ± 0.04 µM | Kd [3]: 3.8 ± 0.5 µM | Kd [4]: 8.1 ± 0.4 µM | Kd [5]: 1.1 ± 0.4 µM | Kd [6]: 9.9 ± 0.9 µM | Kd [7]: 3.7 ± 0.3 µM | Kd [8]: 4.6 ± 0.3 µM
